Experiment [1] concerns the target T1, LasR (Pseudomonas aeruginosa, UniProt P25084). The experiment can be described thus: LasR agonism reporter gene assay. The conditions noted are these: 100 μM, normalized to OdDHL at 100 μM (100%); triplicate, error ≤10%. The format is cell-based. Background: In a reporter assay the amount or activity of a reporter protein is the signal.
The target of experiment [2] is T1, LasR. The experiment can be described thus: LasR antagonism reporter gene assay. In kind it is cell-based. The conditions noted are these: 100 μM against OdDHL at 10 nM; triplicate, error ≤10%.
The subject of experiment [3] is AbaR. The experiment can be described thus: AbaR agonism reporter gene assay. In kind it is cell-based, Acinetobacter baumannii. The conditions noted are these: 100 μM, normalized to OH-dDHL at 100 μM (100%); triplicate, error ±10%. In outline: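 Overnight A. baumannii abaI::lacZ culture diluted 1:100 in LB (pH 7.0), added to test compound from DMSO stock (final 100 or 10 μM), incubated statically at 37 °C for 18–24 h. OD600 read; aliquot lysed with Z buffer, CHCl3 and 0.1% SDS; ONPG 20 min at […], stopped with 1 M Na2CO3; A420/A550 converted to Miller units. Triplicate; scaled to 100 μM OH-dDHL (100%).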

In experiment [4] the test system is AbaR. The experiment can be described thus: AbaR antagonism reporter gene assay. The conditions noted are these: 100 μM against OH-dDHL at 700 nM; triplicate, error ±10%. In kind it is cell-based, Acinetobacter baumannii.

T1 sequence (P25084 whole entry): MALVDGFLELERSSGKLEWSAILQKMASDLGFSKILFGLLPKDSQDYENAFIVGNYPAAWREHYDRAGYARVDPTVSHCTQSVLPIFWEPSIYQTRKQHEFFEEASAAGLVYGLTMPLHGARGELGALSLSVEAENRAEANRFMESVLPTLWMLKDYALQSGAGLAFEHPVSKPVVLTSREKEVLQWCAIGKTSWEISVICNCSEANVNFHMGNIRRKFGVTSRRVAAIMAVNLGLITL

In the case of `CCCc1cn(CC(=O)NC2CCOC2=O)nn1` (stereo not shown) [I-A], on LasR [1], the “Activation [%] LasR” value amounted to 0%. The “Inhibition [%] LasR” value at LasR [2] is 55%. The “Activation [%] AbaR” value with AbaR [3] is 0%. Also, the “Inhibition [%] AbaR” value in the experiment on AbaR [4] is given as 47%.

The values are drawn from PMC3566574 (Organic & biomolecular chemistry, 2012).
